Assay results reported in ChEMBL document CHEMBL1129795, “2-Azetidinone cholesterol absorption inhibitors: structure-activity relationships on the heterocyclic nucleus” (1996).

Key:
[1] = molecular target: T1, Sterol O-acyltransferase 1 (Rattus norvegicus) (UniProt O70536); test: In vitro for inhibitory activity against Acyl coenzyme A:cholesterol acyltransferase 1 from rat liver microsomes at 50 uM
T1 sequence (whole entry): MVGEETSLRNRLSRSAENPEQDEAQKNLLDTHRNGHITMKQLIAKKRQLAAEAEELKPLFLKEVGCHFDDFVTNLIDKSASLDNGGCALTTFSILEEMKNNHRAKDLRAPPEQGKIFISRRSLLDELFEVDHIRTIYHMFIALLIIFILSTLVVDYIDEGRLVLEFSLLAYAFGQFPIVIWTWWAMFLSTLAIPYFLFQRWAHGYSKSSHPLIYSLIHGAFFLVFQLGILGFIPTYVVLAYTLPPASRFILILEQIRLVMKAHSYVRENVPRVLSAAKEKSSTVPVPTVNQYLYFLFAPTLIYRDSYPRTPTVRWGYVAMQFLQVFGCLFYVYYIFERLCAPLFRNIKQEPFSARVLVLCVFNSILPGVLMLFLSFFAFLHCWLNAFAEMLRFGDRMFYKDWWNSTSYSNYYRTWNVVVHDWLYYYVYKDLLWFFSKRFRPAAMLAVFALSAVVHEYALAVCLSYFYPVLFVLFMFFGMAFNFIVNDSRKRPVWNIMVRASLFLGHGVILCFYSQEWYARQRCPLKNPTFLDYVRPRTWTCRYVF
Summary of the method: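 Rat liver microsomes were used to measure ACAT activity as the formation of cholesteryl [3H]oleate from cholesterol and [3H]oleoyl CoA. Results are given as percent inhibition at a single concentration.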

[2] = system: Cricetinae gen. sp.; test: In vivo for cholesterol absorption inhibitory activity using 7-day cholesterol-fed hamster model (expressed as percent change in cholesteryl esters at 50 mg/kg/day); type: functional, Cricetulus griseus
Summary of the method: (§1)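 Hamsters were fed a high-cholesterol diet for 7 days and gavaged once daily with compound in 0.2 mL corn oil. On the last day, animals were sacrificed and hepatic and serum lipids were determined. Results are given as percent change in hepatic cholesteryl ester or serum cholesterol concentration versus diet-fed controls gavaged with corn oil without drug.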

[3] = system: Cricetinae gen. sp.; test: In vivo cholesterol absorption inhibitory activity using 7-day cholesterol-fed hamster model (expressed as percent change in serum cholesterol at 50 mg/kg/day); type: functional, Cricetulus griseus; summary of the method: as §1
[4] = system: Cricetinae gen. sp.; test: Compound was tested in vivo for Cholesterol absorption inhibitory activity by using 7-day cholesterol-fed hamster model.(change in % change in cholesteryl esters(tested at 50 mg/kg/day).; type: functional, Cricetulus griseus; summary of the method: as §1
[5] = system: Cricetinae gen. sp.; test: Compound was tested in vivo for Cholesterol absorption inhibitory activity by using 7-day cholesterol-fed hamster model.(change in serum cholesterol( tested at 50 mg/kg/day).; type: functional; summary of the method: as §1

Compound	inhibition [1]	Change [2]	Change [3]	Change [4]	Change [5]
COc1ccc(N2C(=O)[C@H](CCCc3ccccc3)[C@H]2c2ccc(OC(C)C)cc2)cc1	59%	-94%	-38%		
COc1ccc(N2C(=O)[C@@H](CCCc3ccccc3)[C@H]2c2cccc(OC)c2)cc1	39%	-54%	-19%		
COc1ccc(N2C(=O)[C@H](CCCc3ccccc3)[C@H]2c2ccc(C)cc2)cc1	18%	-21%	-20%		
COc1ccc(N2C(=O)[C@@H](CCCc3ccccc3)[C@H]2c2ccc(O)cc2)cc1	20%	-75%	-31%		
CCCCCCCCCC[C@H]1C(=O)N(c2ccc(OC)cc2)[C@@H]1c1ccc(OC)cc1				-18%	0%
CCCCCCCCCC[C@@H]1C(=O)N(c2ccc(OC)cc2)[C@@H]1c1ccc(OC)cc1				-15%	0%
CCOc1ccc([C@@H]2[C@H](CCCc3ccccc3)C(=O)N2c2ccc(OC)cc2)cc1	79%	-93%	-48%		
COc1ccc(N2C(=O)[C@H](CCCc3ccccc3)[C@H]2c2ccccc2)cc1	22%	-15%	-6%		
CCOc1ccc([C@@H]2[C@@H](CCCc3ccccc3)C(=O)N2c2ccc(OC)cc2)cc1	68%	-98%	-52%		
COc1ccc(N2C(=O)[C@H](CCCc3ccccc3)[C@H]2c2ccc(O)c(O)c2)cc1					0%
COc1ccc(N2C(=O)[C@H](CCCc3ccccc3)[C@H]2c2ccc([N+](=O)[O-])cc2)cc1	21%	0%	-11%		
CC[C@]1(CCCc2ccccc2)C(=O)N(c2ccc(OC)cc2)[C@@H]1c1ccc(OC)cc1		0%	0%		
COc1ccc([C@@H]2[C@H](C)C(=O)N2c2ccc(OC)cc2)cc1		0%	0%		
C=CCOc1ccc(N2C(=O)[C@H](CCCc3ccccc3)[C@H]2c2ccc(OC)cc2)cc1		-90%	-44%		
COc1ccc(N2C(=O)[C@H](CCCc3ccccc3)[C@H]2c2ccc(N)cc2)cc1	63%	0%	0%		
CC[C@H]1C(=O)N(c2ccc(OC)cc2)[C@@H]1c1ccc(OC)cc1		0%	0%		
COc1ccc(N2C(=O)[C@H](CCCc3ccccc3)[C@H]2c2ccccc2OC)cc1		0%	0%		
CCN(CC)c1ccc(N2C(=O)[C@H](CCCc3ccccc3)[C@H]2c2ccc(OC)cc2)cc1		-95%	-51%		
COc1ccc([C@H]2N(c3ccc(OC)cc3)C(=O)C2(c2ccccc2)c2ccccc2)cc1		0%	0%		
COc1ccc([C@@H]2[C@@H](CCCc3ccccc3)C(=O)N2c2ccc(Cl)cc2)cc1		-93%	-44%		
COc1ccc([C@H]2N(c3ccc(OC)cc3)C(=O)[C@]2(C)CCCc2ccccc2)cc1		21%	0%		
COc1ccc([C@@H]2[C@@H](CCCc3ccccc3)C(=O)N2c2cccc(OC)c2)cc1		-91%	-38%		
COc1ccc([C@@H]2[C@@H](CCCc3ccccc3)C(=O)N2c2cccc(N)c2)cc1		-54%	-25%		
COc1ccc([C@@H]2[C@@H](CCCc3ccccc3)C(=O)N2C)cc1		0%	0%		
COc1ccc(N2C(=O)[C@H](CCCc3ccccc3)[C@H]2c2cccc(OC)c2)cc1	21%	-24%	-17%		
COc1ccc(N2C(=O)[C@@H](CCCc3ccccc3)[C@H]2c2ccccc2)cc1		0%	0%		
COc1ccc(N2C(=O)[C@H](CCCc3ccccc3)[C@H]2c2ccc(OC)c(OC)c2)cc1	53%	-33%	-11%		

Compound	inhibition [1]	Change [2]	Change [3]	Change [4]	Change [5]
COc1ccc(N2C(=O)[C@H](CCCc3ccccc3)[C@H]2c2ccc([S+](C)[O-])cc2)cc1 (stereo partly drawn)		-32%	-17%		
COc1ccc([C@@H]2[C@@H](CCCc3ccccc3)C(=S)N2c2ccc(OC)cc2)cc1		-23%	0%		
COc1ccc([C@@H]2[C@@H](CCCc3ccccc3)C(=O)N2c2ccc([S+](C)[O-])cc2)cc1 (stereo partly drawn)		0%	-11%		
COc1ccc(N2C(=O)[C@H](CCCc3ccccc3)[C@H]2c2ccc(OC(F)(F)F)cc2)cc1		-29%	0%		
COc1ccc([C@@H]2[C@@H](CCCc3ccccc3)C(=O)N2c2ccc(Oc3ccccc3)cc2)cc1		-49%	-28%		
CCOc1ccc(N2C(=O)[C@H](CCCc3ccccc3)[C@H]2c2ccc(OC)cc2)cc1		-96%	-57%		
COc1ccc([C@@H]2[C@@H](CCCC3CCCCC3)C(=O)N2c2ccc(OC)cc2)cc1		-47%	-23%		
COc1ccc([C@H]2N(c3ccc(OC)cc3)C(=O)[C@@]2(Cc2ccccc2)c2ccccc2)cc1		16%	16%		
COc1ccc(N2C(=O)[C@H](CCCc3ccccc3)[C@H]2c2ccc3c(c2)OCO3)cc1		-19%	0%		
COc1ccc(N2C(=O)[C@@H](CCCc3ccccc3)[C@H]2c2ccc(S)cc2)cc1		0%	-19%		
COc1ccc(N2C(=O)[C@H](CCCc3ccccc3)[C@H]2c2ccc(SC)cc2)cc1		0%	0%		
CCCCOc1ccc([C@@H]2[C@H](CCCc3ccccc3)C(=O)N2c2ccc(OC)cc2)cc1		-70%	-15%		
COc1ccc(N2C(=O)[C@H](CCCc3ccccc3)[C@H]2c2ccc(CO)cc2)cc1	-6%	-46%	-21%		
COc1ccc([C@H]2N(c3ccc(OC)cc3)C(=O)[C@@]2(C)CCCc2ccccc2)cc1		-56%	0%		
COc1ccc([C@@H]2[C@@H](CCCCc3ccccc3)C(=O)N2c2ccc(OC)cc2)cc1		-23%	-8%		
COc1ccc(N2C(=O)C(CCCc3ccccc3)C23c2ccc(OC)cc2-c2cc(OC)ccc23)cc1 (stereo not drawn)		-22%	-22%		
CCC(=O)Oc1ccc(N2C(=O)[C@H](CCCc3ccccc3)[C@H]2c2ccc(OC)cc2)cc1				-54%	-22%
O=C1[C@H](CCCc2ccccc2)[C@@H](c2ccc(O)cc2)N1c1ccc(O)cc1		-90%	-35%		
COc1ccc([C@@H]2[C@@H](CCCc3ccccc3)C(=O)N2C23C[C@H]4C[C@@H](C2)C[C@@H](C3)C4)cc1		0%	0%		
COc1ccc(C(=O)N2C(=O)[C@H](CCCc3ccccc3)[C@H]2c2ccc(OC)cc2)cc1		0%	-25%		
COc1ccc([C@@H]2[C@@H](CCCc3ccccc3)C(=O)N2C(=O)c2ccccc2)cc1		16%	0%		
CC[C@@]1(c2ccccc2)C(=O)N(c2ccc(OC)cc2)[C@@H]1c1ccc(OC)cc1		-28%	0%		
COc1ccc(N2C(=O)[C@H](CCCc3ccccc3)[C@H]2c2ccc(O)cc2)cc1	8%	-48%	-16%		
COc1ccc([C@H]2N(c3ccccc3)C(=O)[C@]2(F)CCCc2ccccc2)cc1		-17%	-10%		
CC[C@]1(CCCc2ccccc2)C(=O)N(c2ccc(OC)cc2)[C@@H]1c1ccccc1		-29%	-12%		
COc1ccc([C@@H]2[C@H](CCCCCc3ccccc3)C(=O)N2c2ccc(OC)cc2)cc1		-70%	-24%		
